In ChEMBL document CHEMBL4706654, “Novel cyanothiouracil and cyanothiocytosine derivatives as concentration-dependent selective inhibitors of U87MG glioblastomas: Adenosine receptor binding and potent PDE4 inhibition” (Eur J Med Chem, 2021):
pIC50: −log10 of the molar value.

Tests used:
[1] = test system: U-87 MG; assay: Antiproliferative activity against human U-87 MG cells assessed as cell viability at 100 uM measured after 24 to 48 hrs by MTT assay relative to control; format: functional, U-87MG ATCC; settings: time 24-48 hrs, read-out: Activity
Method in brief: (§1)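 Cells seeded per well 24 h before treatment: HEK293 at 5.10^4, MCF7 at 4.10^4, U87MG at 10^5. Compounds were dissolved in DMSO (less than 1%) and diluted in DMEM, then incubated 24 and 48 h. Cells were washed with D-PBS and given MTT (from a 5 mg/mL stock) for 4 h, dissolved in DMSO, read at 540 nm. % viability = sample/control absorbance ×100. At least three independent experiments.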

[2] = test system: U-87 MG; assay: Antiproliferative activity against human U-87 MG cells assessed as cell viability at 50 uM measured after 24 to 48 hrs by MTT assay relative to control; format: functional, U-87MG ATCC; settings: time 24-48 hrs, read-out: Activity; method in brief: as §1
[3] = test system: U-87 MG; assay: Antiproliferative activity against human U-87 MG cells assessed as cell viability at 5 uM measured after 24 to 48 hrs by MTT assay relative to control; format: functional, U-87MG ATCC; settings: time 24-48 hrs, read-out: Activity; method in brief: as §1
[4] = Cytotoxicity against HEK293 cells assessed as cell viability at 100 uM measured after 24 to 48 hrs by MTT assay relative to control; format: cell-based; settings: human, HEK293 cells, time 24-48 hrs, read-out: Activity; method in brief: as §1
[5] = test system: U-87 MG; assay: Antiproliferative activity against human U-87 MG cells assessed as cell viability at 10 uM measured after 24 to 48 hrs by MTT assay relative to control; format: functional, U-87MG ATCC; settings: time 24-48 hrs, read-out: Activity; method in brief: as §1
[6] = test system: U-87 MG; assay: Antiproliferative activity against human U-87 MG cells assessed as reduction in cell viability measured after 24 to 48 hrs by MTT assay; format: functional, cell-based, U-87MG ATCC; method in brief: as §1
[7] = test system: HEK293; assay: Cytotoxicity against HEK293 cells assessed as reduction in cell viability measured after 24 to 48 hrs by MTT assay; format: cell-based; settings: Homo sapiens; method in brief: as §1

With `Cc1nc(-c2ccccc2)sc1C(=O)CSc1nc(-c2ccc(Cl)cc2)c(C#N)c(=O)[nH]1` the viability at 100 µM [1] was 22.5%, the viability at 50 µM [2] was 63.4% and the viability at 5 µM [3] was 90.9%. The viability at 100 µM [4] was > 50%, the viability at 10 µM [5] was 85.2% and the pIC50 [6] was 4.36.

Compound `Cc1nc(-c2ccc(Cl)cc2)sc1C(=O)CSc1nc(-c2ccc(Cl)cc2)c(C#N)c(=O)[nH]1` has a viability at 100 µM [1] of 12.8%, a viability at 50 µM [2] of 60% and a viability at 5 µM [3] of 99%. For the same compound, the pIC50 [7] was 4.12, the viability at 10 µM [5] was 98.4% and the pIC50 [6] was 4.28.

In the case of `COc1ccc(-c2nc(C)c(C(=O)CSc3nc(-c4ccccc4)c(C#N)c(=O)[nH]3)s2)cc1`, the viability at 100 µM [1] was 10.9%, the viability at 50 µM [2] was 72.5% and the viability at 5 µM [3] was 99%. For the same compound, the viability at 100 µM [4] was > 50%, the viability at 10 µM [5] was 90.9% and the pIC50 [6] was 4.24.

`COc1cccc(-c2nc(SCC(=O)c3sc(-c4ccccc4)nc3C)[nH]c(=O)c2C#N)c1` showed a viability at 100 µM [1] of 21.8%, a viability at 50 µM [2] of 80.3% and a viability at 5 µM [3] of 99%. The pIC50 [7] was 4.04, the viability at 10 µM [5] was 90.2% and the pIC50 [6] was 4.22.

For `Cc1nc(-c2ccccc2)sc1C(=O)CSc1nc(-c2cccc(Cl)c2)c(C#N)c(=O)[nH]1`, the viability at 100 µM [1] was 10%, the viability at 50 µM [2] was 50.6% and the viability at 5 µM [3] was 86.9%. The viability at 100 µM [4] was > 50%, the viability at 10 µM [5] was 83.7% and the pIC50 [6] was 4.55.

For `COc1ccc(-c2nc(C)c(C(=O)CSc3nc(-c4cccc(OC)c4)c(C#N)c(=O)[nH]3)s2)cc1`, the viability at 100 µM [1] was 12.4%, the viability at 50 µM [2] was 43.2% and the viability at 5 µM [3] was 71.3%. For the same compound, the pIC50 [7] was 4.02, the viability at 10 µM [5] was 66.7% and the pIC50 [6] was 4.81.

`Cc1nc(-c2ccc(Cl)cc2)sc1C(=O)CSc1nc(-c2ccc(Cl)c(Cl)c2)c(C#N)c(=O)[nH]1` gave a viability at 100 µM [1] of 36.5%, a viability at 50 µM [2] of 93.9% and a viability at 5 µM [3] of 101%. It also gave a pIC50 [7] of 4.33, a viability at 10 µM [5] of 97.1% and a pIC50 [6] of 4.08.

With `Cc1nc(-c2ccc(Cl)cc2)sc1C(=O)CSc1nc(-c2cccc(Cl)c2)c(C#N)c(=O)[nH]1` the viability at 100 µM [1] was 12.5%, the viability at 50 µM [2] was 52.6% and the viability at 5 µM [3] was 80.2%. For the same compound, the pIC50 [7] was 4.52, the viability at 10 µM [5] was 95.2% and the pIC50 [6] was 4.40.

Compound `COc1ccc(-c2nc(C)c(C(=O)CSc3nc(-c4ccc(Cl)c(Cl)c4)c(C#N)c(=O)[nH]3)s2)cc1` has a viability at 100 µM [1] of 31.1%, a viability at 50 µM [2] of 78.4% and a viability at 5 µM [3] of 101%. For the same compound, the pIC50 [7] was 4.34, the viability at 10 µM [5] was 88.6% and the pIC50 [6] was 4.16.

For `Cc1nc(-c2ccc(Cl)cc2)sc1C(=O)CSc1nc(-c2ccc3c(c2)OCO3)c(C#N)c(=O)[nH]1`, the viability at 100 µM [1] was 9.91%, the viability at 50 µM [2] was 68.3% and the viability at 5 µM [3] was 101%. The pIC50 [7] was 4.09, the viability at 10 µM [5] was 95% and the pIC50 [6] was 4.26.

`Cc1nc(-c2ccccc2)sc1C(=O)CSc1nc(-c2ccccc2)c(C#N)c(=O)[nH]1` gave a viability at 100 µM [1] of 9.23%, a viability at 50 µM [2] of 77.5% and a viability at 5 µM [3] of 92.1%. For the same compound, the pIC50 [7] was 4.03, the viability at 10 µM [5] was 87.5% and the pIC50 [6] was 4.25.

`COc1cccc(-c2nc(SCC(=O)c3sc(-c4ccc(Cl)cc4)nc3C)[nH]c(=O)c2C#N)c1` showed a viability at 100 µM [1] of 8.54%, a viability at 50 µM [2] of 47.6% and a viability at 5 µM [3] of 96.6%. For the same compound, the pIC50 [7] was 4.11, the viability at 10 µM [5] was 89.7% and the pIC50 [6] was 4.39.

Compound `COc1ccc(-c2nc(C)c(C(=O)CSc3nc(-c4ccc(Cl)cc4)c(C#N)c(=O)[nH]3)s2)cc1` has a viability at 100 µM [1] of 2.85%, a viability at 50 µM [2] of 48% and a viability at 5 µM [3] of 102%. The pIC50 [7] was 4.20, the viability at 10 µM [5] was 92.7% and the pIC50 [6] was 4.34.

With `COc1ccc(-c2nc(SCC(=O)c3sc(-c4ccccc4)nc3C)[nH]c(=O)c2C#N)cc1` the viability at 100 µM [1] was 1.08%, the viability at 50 µM [2] was 52.1% and the viability at 5 µM [3] was 97.3%. It also gave a pIC50 [7] of 4.12, a viability at 10 µM [5] of 90.4% and a pIC50 [6] of 4.32.

`Cc1nc(-c2ccccc2)sc1C(=O)CSc1nc(-c2ccc(Cl)c(Cl)c2)c(C#N)c(=O)[nH]1` showed a viability at 100 µM [1] of 24.4%, a viability at 50 µM [2] of 75.3% and a viability at 5 µM [3] of 98.6%. For the same compound, the pIC50 [7] was 4.07, the viability at 10 µM [5] was 92.5% and the pIC50 [6] was 4.19.
